This is an account of results in PubChem BioAssay AID652139 (Broad Institute, 2013).

Inconclusive results are not listed. Activity calls are given as the source filed them. No rule for the calls is given here.

Assay in all cases: cytotoxicity across cancer and normal cell panel, profiling panel, mechanism study for HRAS target identification project, CellTiter-Glo ATP luminescence, multiple timepoints (AID 652139)
Holding throughout (conditions): Cancer/normal cell panel viability
Background: Cellular ATP, detected with luciferase, serves as a proxy for viable cell number.

One experiment deals with C2C12. In a few lines: (§1)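 Assay system: human tumour lines plus mouse C2C12 and HUVEC / Quantity: 1,500 cells/well / Schedule: overnight pre-culture, then multiple compound exposures incl. 24 and 48 h / Measured by: CellTiter-Glo luminescence measuring cellular ATP / Format: one plate per timepoint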
A further experiment concerns CCRF-CEM. The procedure, abridged: as §1
Another experiment deals with HT-29. In a few lines:
as §1

A further experiment concerns HeLA. In a few lines:
as §1

In a further experiment the test system is LOX-IMVI. In a few lines:
as §1

Another experiment concerns SNB-75. The procedure, abridged: as §1
The next experiment has as its system SR. The procedure, abridged:
as §1

The test system of the next experiment is U-251. The procedure, abridged:
as §1

Another experiment concerns HUVEC. In a few lines: as §1
A further experiment deals with SNB-19. In a few lines:
as §1

`COC(=O)c1ccc([C@@H]2c3[nH]c4ccccc4c3C[C@@H](C(=O)OC)N2C(=O)CCl)cc1`: the AC50 (in general, the midpoint of the concentration-response curve, whichever way the signal moves) in the experiment on C2C12 is 101 nM; in the experiment with CCRF-CEM it was 82.8 nM; with HT-29, 177 nM; in the experiment with HeLA, 573 nM; with LOX-IMVI it was 31 nM; in the experiment with SNB-75, 355 nM. Moreover, the values for the AC50 in the experiment with SR and in the experiment on U-251 were 32.9 nM and 1060 nM, respectively.
Regarding `Cc1onc(C(=O)N2CCN(C(c3ccc(Cl)cc3)c3ccc(Cl)cc3)CC2)c1[N+](=O)[O-]`, the AC50 in the experiment on CCRF-CEM is 207 nM; in the experiment on HT-29 it was 963 nM; with LOX-IMVI it was 103 nM; with SNB-75, 687 nM; in the experiment with SR, 142 nM; in the experiment with U-251, > 70000 nM (inactive). Moreover, the result with HUVEC was inactive.
As to `CCC(=O)N(c1ccc(OC)c(Cl)c1)C(C(=O)NCCc1ccccc1)c1cccs1` (centres undefined), the AC50 in the experiment on HT-29 and with HeLA was > 70000 nM (inactive) each time. The outcome in the experiment with LOX-IMVI, in the experiment on SNB-19 and in the experiment on U-251 was inactive.
Regarding `Cc1onc(C(=O)N2CCN(C(c3ccncc3)c3ccncc3)CC2)c1[N+](=O)[O-]`, the result in the experiment on C2C12, in the experiment on CCRF-CEM, in the experiment on HT-29, in the experiment on HUVEC, in the experiment with HeLA and with LOX-IMVI was inactive. The result in the experiment on SNB-19, in the experiment on SNB-75, in the experiment on SR and in the experiment with U-251 was inactive.
Turning to `CC(C)(C)OC(=O)NCCOCCOCCOc1ccc(N(C(=O)CCl)C(C(=O)NCCc2ccccc2)c2cccs2)cc1Cl` (centres undefined), the AC50 in the experiment on C2C12 is 442 nM; in the experiment on CCRF-CEM, 140 nM; in the experiment with HT-29, 457 nM; in the experiment on HUVEC, 13700 nM; in the experiment on HeLA it was 650 nM; with LOX-IMVI, 83.4 nM. Moreover, the AC50 in the experiment on SNB-19 was 1720 nM; in the experiment on SNB-75 it was 686 nM; in the experiment with SR it was 95.1 nM; in the experiment on U-251, 1350 nM.
On to `COc1ccc(N(C(=O)CCl)C(C(=O)NCCc2ccccc2)c2cccs2)cc1Cl` (centres undefined), for which the AC50 in the experiment on C2C12 was 842 nM; in the experiment on CCRF-CEM, 119 nM; in the experiment with HT-29, 162 nM; in the experiment with HUVEC, 8940 nM; in the experiment on HeLA, 547 nM; in the experiment with LOX-IMVI, 40.5 nM. Also, the AC50 is 1170 nM with SNB-19, 286 nM in the experiment on SNB-75, 61.8 nM with SR and 896 nM in the experiment with U-251.
As to `C#CCCCC(=O)NCCOCCOCCOc1ccc(N(C(=O)CCl)C(C(=O)NCCc2ccccc2)c2cccs2)cc1Cl` (centres undefined), the AC50 is 5420 nM in the experiment with C2C12; 1340 nM in the experiment on CCRF-CEM; 2860 nM in the experiment with HT-29; 4490 nM in the experiment on HeLA; 421 nM with LOX-IMVI; 4450 nM in the experiment with SNB-19. Also, the results for the AC50 in the experiment on SNB-75, in the experiment with SR and in the experiment on U-251 were 3560 nM, 885 nM and 6810 nM, respectively.
